Laboratory results: ChEMBL document CHEMBL3098105, “7,7'-Diazaindirubin--a small molecule inhibitor of casein kinase 2 in vitro and in cells” (Bioorg Med Chem, 2014)

Assays:
[1] = target: Ephrin type-B receptor 1 (Homo sapiens) (UniProt P54762); test: Inhibition of human EphB1 assessed as residual activity at 1 uM relative to control
[2] = target: CDK2/Cyclin A2 (Homo sapiens) (UniProt P24941+P20248); test: Inhibition of CDK2/CycA (unknown origin) assessed as residual activity at 1 uM relative to control; assay type: protein-complex assay
SF-295 = test: Antiproliferative activity against human SF295 cells after 3 days by sulforhodamine B assay; assay type: functional; details: SF-295, 72 h
Procedure, shortened: (§1)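 Tested in the NCI 60 cell line panel. GI50 is the concentration giving 50% inhibition of cell growth, and values are the mean of two series of tests.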

[3] = target: Serine/threonine-protein kinase ULK2 (Homo sapiens) (UniProt Q8IYT8); test: Inhibition of human ULK2 assessed as residual activity at 1 uM relative to control
A498 = test: Antiproliferative activity against human A498 cells after 3 days by sulforhodamine B assay; assay type: functional; details: A498, 72 h; procedure, shortened: as §1
MCF7 [4] = test: Antiproliferative activity against human MCF7 cells after 3 days by sulforhodamine B assay; assay type: functional; details: MCF7, 72 h; procedure, shortened: as §1
[5] = target: Tyrosine-protein kinase Fgr (Homo sapiens) (UniProt P09769); test: Inhibition of FGR (unknown origin) assessed as residual activity at 10 uM relative to control
[6] = target: Ribosomal protein S6 kinase alpha-1 (Homo sapiens) (UniProt Q15418); test: Inhibition of human Rsk1 assessed as residual activity at 1 uM relative to control
[7] = target: Fibroblast growth factor receptor 2 (Homo sapiens) (UniProt P21802); test: Inhibition of human FGFR2 assessed as residual activity at 1 uM relative to control
[8] = target: RAC-beta serine/threonine-protein kinase (Homo sapiens) (UniProt P31751); test: Inhibition of human PKBbeta assessed as residual activity at 1 uM relative to control
[9] = target: Cyclin-dependent kinase 5/CDK5 activator 1 (Homo sapiens) (UniProt Q00535+Q15078); test: Inhibition of CDK5/p35NCK (unknown origin) assessed as residual activity at 10 uM relative to control; assay type: protein-complex assay
[10] = target: Mitogen-activated protein kinase kinase kinase 7 (Homo sapiens) (UniProt O43318); test: Inhibition of human TAK1 assessed as residual activity at 1 uM relative to control
[11] = target: PAS domain-containing serine/threonine-protein kinase (Homo sapiens) (UniProt Q96RG2); test: Inhibition of human PASK assessed as residual activity at 1 uM relative to control
[12] = target: Cytoplasmic tyrosine-protein kinase BMX (Homo sapiens) (UniProt P51813); test: Inhibition of human Bmx assessed as residual activity at 1 uM relative to control
[13] = target: Fibroblast growth factor receptor 4 (Homo sapiens) (UniProt P22455); test: Inhibition of human FGFR4 assessed as residual activity at 1 uM relative to control
[14] = target: Tyrosine-protein kinase ITK/TSK (Homo sapiens) (UniProt Q08881); test: Inhibition of human Itk assessed as residual activity at 1 uM relative to control
[15] = target: Fibroblast growth factor receptor 3 (Homo sapiens) (UniProt P22607); test: Inhibition of human FGFR3 assessed as residual activity at 1 uM relative to control
MDA-MB-435 = test: Antiproliferative activity against human MDA-MB-435 cells after 3 days by sulforhodamine B assay; assay type: functional; details: MDA-MB-435, 72 h; procedure, shortened: as §1
[16] = target: Proto-oncogene tyrosine-protein kinase receptor Ret (Homo sapiens) (UniProt P07949); test: Inhibition of RET (unknown origin) assessed as residual activity at 1 uM relative to control
[17] = target: Rho-associated protein kinase 1 (Homo sapiens) (UniProt Q13464); test: Inhibition of human ROCK-1 assessed as residual activity at 1 uM relative to control
[18] = target: Ephrin type-A receptor 8 (Homo sapiens) (UniProt P29322); test: Inhibition of human EphA8 assessed as residual activity at 1 uM relative to control
MCF7 [19] = test: Cell cycle arrest in human MCF7 cells assessed as accumulation at G1 phase at 0.5 uM after 24 hrs using propidium iodide staining by FACS analysis (reference value: 57.74%); assay type: functional
[20] = target: Serine/threonine-protein kinase BRSK1 (Homo sapiens) (UniProt Q8TDC3); test: Inhibition of human BrSK1 assessed as residual activity at 1 uM relative to control
[21] = target: Calcium/calmodulin-dependent protein kinase type II subunit delta (Homo sapiens) (UniProt Q13557); test: Inhibition of human CaMK2delta assessed as residual activity at 1 uM relative to control
SW-620 = test: Antiproliferative activity against human SW620 cells after 3 days by sulforhodamine B assay; assay type: functional; details: SW-620, 72 h
[22] = target: Mitogen-activated protein kinase kinase kinase kinase 2 (Homo sapiens) (UniProt Q12851); test: Inhibition of human GCK assessed as residual activity at 1 uM relative to control
[23] = target: cAMP-dependent protein kinase catalytic subunit PRKX (Homo sapiens) (UniProt P51817); test: Inhibition of human PrKX assessed as residual activity at 1 uM relative to control
[24] = target: Dual specificity mitogen-activated protein kinase kinase 7 (Homo sapiens) (UniProt O14733); test: Inhibition of human MKK7beta assessed as residual activity at 1 uM relative to control
PC-3 = test: Antiproliferative activity against human PC3 cells after 3 days by sulforhodamine B assay; assay type: functional; details: PC-3, 72 h; procedure, shortened: as §1
T47D = test: Antiproliferative activity against human T47D cells after 3 days by sulforhodamine B assay; assay type: functional; details: 72 h
HT-29 = test: Antiproliferative activity against human HT-29 cells after 3 days by SRB assay; assay type: functional, cell-based; details: HT-29, 72 h
Procedure, shortened: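 Cells grown at 37 °C, 5% CO2, with 10% heat-inactivated FBS: LXFL529L in RPMI 1640, MCF7 and HT29 in DMEM. Seeded, allowed 24 h growth, then exposed to the drug at various concentrations for 3 days in serum medium. Fixed with TCA for 1 h at 4 °C, stained with 0.4% SRB, eluted in 10 mM Tris pH 10.5, read at 570 nm as % T/C. IC50 taken from dose–response curves of at least three independent experiments.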

MDA-MB-468 = test: Antiproliferative activity against human MDA-MB-468 cells after 3 days by sulforhodamine B assay; assay type: functional; details: MDA-MB-468, 72 h; procedure, shortened: as §1
SNB-75 = test: Antiproliferative activity against human SNB75 cells after 3 days by sulforhodamine B assay; assay type: functional; details: SNB-75, 72 h
[25] = target: Glycogen synthase kinase-3 beta (Homo sapiens) (UniProt P49841); test: Inhibition of GSK3-beta (unknown origin) assessed as residual activity at 1 uM relative to control
NCI-H460 = test: Antiproliferative activity against human NCI-H460 cells after 3 days by sulforhodamine B assay; assay type: functional; details: NCI-H460, 72 h; procedure, shortened: as §1
[26] = target: Tyrosine-protein kinase Fyn (Homo sapiens) (UniProt P06241); test: Inhibition of human Fyn assessed as residual activity at 1 uM relative to control

Chain of Fibroblast growth factor receptor 2 (Homo sapiens) (P21802 22-821 limits assumed): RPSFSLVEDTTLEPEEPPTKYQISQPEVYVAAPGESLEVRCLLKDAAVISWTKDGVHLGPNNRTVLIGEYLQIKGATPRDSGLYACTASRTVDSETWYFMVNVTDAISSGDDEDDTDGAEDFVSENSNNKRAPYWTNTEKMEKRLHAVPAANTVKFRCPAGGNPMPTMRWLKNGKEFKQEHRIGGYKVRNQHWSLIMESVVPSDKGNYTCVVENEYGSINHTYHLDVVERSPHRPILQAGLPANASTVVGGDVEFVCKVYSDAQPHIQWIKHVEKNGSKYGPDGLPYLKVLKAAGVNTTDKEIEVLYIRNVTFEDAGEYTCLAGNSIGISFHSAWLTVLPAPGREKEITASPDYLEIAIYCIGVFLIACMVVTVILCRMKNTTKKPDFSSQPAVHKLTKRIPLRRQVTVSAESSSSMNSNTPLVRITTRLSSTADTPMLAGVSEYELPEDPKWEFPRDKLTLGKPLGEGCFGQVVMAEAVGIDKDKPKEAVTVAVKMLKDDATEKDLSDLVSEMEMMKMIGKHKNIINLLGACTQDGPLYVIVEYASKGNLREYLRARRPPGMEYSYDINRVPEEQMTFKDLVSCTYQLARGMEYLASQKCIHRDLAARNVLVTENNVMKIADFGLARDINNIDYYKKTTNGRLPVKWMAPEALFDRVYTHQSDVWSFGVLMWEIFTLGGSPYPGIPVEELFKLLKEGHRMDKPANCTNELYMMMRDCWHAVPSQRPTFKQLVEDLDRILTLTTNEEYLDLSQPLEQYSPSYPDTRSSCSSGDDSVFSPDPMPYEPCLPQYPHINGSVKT
Chain of Mitogen-activated protein kinase kinase kinase kinase 2 (Homo sapiens) (Q12851 whole entry): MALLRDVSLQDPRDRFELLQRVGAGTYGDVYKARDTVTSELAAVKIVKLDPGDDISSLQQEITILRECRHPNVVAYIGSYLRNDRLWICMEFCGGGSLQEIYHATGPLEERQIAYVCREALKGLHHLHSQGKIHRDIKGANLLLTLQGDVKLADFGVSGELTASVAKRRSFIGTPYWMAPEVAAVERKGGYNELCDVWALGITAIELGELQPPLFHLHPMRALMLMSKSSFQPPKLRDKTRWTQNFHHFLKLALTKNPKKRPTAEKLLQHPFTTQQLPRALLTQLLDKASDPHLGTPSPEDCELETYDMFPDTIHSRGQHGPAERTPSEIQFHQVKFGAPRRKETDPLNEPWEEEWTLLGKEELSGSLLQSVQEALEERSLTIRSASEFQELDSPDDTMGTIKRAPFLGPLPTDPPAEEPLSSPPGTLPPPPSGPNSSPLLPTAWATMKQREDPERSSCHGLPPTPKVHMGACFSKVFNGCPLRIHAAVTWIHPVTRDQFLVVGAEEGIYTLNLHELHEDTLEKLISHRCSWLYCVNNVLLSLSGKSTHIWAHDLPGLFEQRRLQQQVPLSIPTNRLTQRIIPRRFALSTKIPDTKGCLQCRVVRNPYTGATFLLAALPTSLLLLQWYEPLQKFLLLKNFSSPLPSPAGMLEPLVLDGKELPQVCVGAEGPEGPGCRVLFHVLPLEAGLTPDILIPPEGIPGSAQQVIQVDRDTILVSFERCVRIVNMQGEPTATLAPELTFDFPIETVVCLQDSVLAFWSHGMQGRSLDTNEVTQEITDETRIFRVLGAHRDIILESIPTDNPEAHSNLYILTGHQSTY
Chain of Serine/threonine-protein kinase ULK2 (Homo sapiens) (Q8IYT8 whole entry): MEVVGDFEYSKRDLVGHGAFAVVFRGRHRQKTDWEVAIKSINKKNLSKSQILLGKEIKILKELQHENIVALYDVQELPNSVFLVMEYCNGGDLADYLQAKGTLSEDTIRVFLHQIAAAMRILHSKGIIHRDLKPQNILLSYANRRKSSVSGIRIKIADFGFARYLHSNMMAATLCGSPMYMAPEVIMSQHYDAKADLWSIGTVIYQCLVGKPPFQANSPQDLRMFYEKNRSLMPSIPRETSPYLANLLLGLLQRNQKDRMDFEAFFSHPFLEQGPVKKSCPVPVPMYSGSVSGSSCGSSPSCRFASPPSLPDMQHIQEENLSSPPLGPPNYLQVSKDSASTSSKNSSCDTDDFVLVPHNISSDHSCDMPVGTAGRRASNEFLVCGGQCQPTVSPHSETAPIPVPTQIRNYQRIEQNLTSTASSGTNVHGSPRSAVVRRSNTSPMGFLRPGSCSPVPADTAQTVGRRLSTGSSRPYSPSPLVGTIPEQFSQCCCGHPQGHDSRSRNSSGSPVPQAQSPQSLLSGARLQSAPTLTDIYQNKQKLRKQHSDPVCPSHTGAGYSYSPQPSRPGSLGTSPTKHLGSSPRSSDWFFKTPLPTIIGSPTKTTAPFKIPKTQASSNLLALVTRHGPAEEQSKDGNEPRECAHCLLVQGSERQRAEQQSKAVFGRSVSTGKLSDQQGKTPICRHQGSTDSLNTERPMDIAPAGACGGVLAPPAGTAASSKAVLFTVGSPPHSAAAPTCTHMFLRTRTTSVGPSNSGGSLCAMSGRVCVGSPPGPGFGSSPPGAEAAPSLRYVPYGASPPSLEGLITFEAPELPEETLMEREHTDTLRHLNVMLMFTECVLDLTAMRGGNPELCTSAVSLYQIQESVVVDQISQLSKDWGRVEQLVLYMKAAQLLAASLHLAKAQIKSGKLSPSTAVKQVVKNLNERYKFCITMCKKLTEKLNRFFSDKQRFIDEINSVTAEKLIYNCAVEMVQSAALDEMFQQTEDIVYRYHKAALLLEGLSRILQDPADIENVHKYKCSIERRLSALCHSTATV
Chain of Calcium/calmodulin-dependent protein kinase type II subunit delta (Homo sapiens) (Q13557 whole entry): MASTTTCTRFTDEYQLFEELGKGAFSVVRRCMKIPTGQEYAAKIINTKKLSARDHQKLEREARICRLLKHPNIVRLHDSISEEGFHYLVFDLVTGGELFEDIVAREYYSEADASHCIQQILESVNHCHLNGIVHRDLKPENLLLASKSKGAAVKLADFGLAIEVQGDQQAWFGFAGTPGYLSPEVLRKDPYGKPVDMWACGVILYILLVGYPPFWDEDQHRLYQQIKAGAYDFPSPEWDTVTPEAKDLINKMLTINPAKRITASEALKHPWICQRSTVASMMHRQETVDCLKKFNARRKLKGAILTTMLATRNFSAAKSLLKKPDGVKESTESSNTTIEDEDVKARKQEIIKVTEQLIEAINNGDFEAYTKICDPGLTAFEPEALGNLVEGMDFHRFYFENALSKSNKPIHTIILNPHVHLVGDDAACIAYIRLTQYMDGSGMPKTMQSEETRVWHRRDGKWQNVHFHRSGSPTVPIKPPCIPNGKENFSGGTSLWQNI
Chain of Ephrin type-B receptor 1 (Homo sapiens) (P54762 whole entry): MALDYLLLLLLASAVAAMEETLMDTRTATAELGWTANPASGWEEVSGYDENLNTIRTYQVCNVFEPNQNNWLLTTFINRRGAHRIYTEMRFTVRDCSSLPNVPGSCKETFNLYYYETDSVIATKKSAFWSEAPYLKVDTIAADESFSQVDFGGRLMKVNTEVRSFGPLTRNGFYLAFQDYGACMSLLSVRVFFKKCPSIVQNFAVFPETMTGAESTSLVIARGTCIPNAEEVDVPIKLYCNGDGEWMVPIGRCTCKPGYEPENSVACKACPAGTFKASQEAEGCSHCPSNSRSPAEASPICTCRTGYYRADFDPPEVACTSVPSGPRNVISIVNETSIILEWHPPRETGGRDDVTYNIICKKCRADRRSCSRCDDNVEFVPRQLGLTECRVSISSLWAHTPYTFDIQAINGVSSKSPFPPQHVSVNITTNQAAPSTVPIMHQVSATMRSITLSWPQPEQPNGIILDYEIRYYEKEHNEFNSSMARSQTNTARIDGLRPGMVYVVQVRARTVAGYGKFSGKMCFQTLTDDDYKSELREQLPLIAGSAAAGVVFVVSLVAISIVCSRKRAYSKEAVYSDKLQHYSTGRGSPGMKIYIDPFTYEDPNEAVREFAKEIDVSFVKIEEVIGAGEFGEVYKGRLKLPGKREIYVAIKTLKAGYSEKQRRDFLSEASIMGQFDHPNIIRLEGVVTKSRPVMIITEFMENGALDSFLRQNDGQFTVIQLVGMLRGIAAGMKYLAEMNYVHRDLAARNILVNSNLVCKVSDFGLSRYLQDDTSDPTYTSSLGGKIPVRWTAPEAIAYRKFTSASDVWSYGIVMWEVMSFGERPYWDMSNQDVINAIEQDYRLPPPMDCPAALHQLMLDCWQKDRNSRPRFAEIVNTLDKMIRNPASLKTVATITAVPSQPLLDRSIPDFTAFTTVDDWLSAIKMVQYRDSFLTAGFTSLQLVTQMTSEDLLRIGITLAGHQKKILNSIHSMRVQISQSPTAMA
Chain of cAMP-dependent protein kinase catalytic subunit PRKX (Homo sapiens) (P51817 whole entry): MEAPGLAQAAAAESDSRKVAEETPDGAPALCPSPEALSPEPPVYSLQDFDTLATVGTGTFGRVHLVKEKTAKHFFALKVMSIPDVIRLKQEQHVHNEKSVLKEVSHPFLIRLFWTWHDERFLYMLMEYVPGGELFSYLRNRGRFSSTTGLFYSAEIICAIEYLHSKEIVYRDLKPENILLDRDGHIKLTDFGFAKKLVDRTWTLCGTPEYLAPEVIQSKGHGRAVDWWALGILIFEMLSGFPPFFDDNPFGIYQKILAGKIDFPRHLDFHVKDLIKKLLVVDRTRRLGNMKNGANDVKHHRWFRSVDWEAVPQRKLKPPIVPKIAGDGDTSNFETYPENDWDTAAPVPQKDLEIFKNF
Chain of Cyclin-dependent kinase 5/CDK5 activator 1 (Homo sapiens) (Q00535 whole entry): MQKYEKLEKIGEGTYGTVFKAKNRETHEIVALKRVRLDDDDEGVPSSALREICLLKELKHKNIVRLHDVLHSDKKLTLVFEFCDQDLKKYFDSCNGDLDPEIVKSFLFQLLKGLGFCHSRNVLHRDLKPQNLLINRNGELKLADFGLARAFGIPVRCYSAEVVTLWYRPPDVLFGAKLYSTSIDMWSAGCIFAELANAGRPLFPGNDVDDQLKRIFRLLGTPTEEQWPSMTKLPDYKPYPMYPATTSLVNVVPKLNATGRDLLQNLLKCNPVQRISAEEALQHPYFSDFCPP
Chain of Cyclin-dependent kinase 5/CDK5 activator 1 (Homo sapiens) (Q15078 99-307 partner limits assumed): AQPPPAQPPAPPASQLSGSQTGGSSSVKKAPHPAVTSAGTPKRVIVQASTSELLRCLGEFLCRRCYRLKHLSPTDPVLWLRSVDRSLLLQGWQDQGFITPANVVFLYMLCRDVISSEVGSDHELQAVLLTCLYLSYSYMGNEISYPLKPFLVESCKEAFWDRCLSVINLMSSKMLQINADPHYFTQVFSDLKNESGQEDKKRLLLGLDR

O=C1Nc2ncccc2/C1=C1/Nc2ncccc2C1=O
Activity [1]: 114%
Activity [2]: 116%
GI50 (SF-295): 0.257 µM
Activity [3]: 65%
GI50 (A498): 1.66 µM
GI50 (MCF7 [4]): 1.09 µM
Activity [5]: 93%
Activity [6]: 114%
Activity [7]: 125%
Activity [8]: 87%
Activity [9]: 104%
Activity [10]: 95%
Activity [11]: 132%
Activity [12]: 116%
Activity [13]: 108%
Activity [14]: 106%
Activity [15]: 126%
GI50 (MDA-MB-435): 0.198 µM
Activity [16]: 97%
Activity [17]: 80%
Activity [18]: 114%
Activity (MCF7 [19]): 59.53%
Activity [20]: 69%
Activity [21]: 110%
GI50 (SW-620): 1.41 µM
Activity [22]: 102%
Activity [23]: 103%
Activity [24]: 103%
GI50 (PC-3): 2.02 µM
GI50 (T47D): 1.77 µM
IC50 (HT-29): 2 µM
GI50 (MDA-MB-468): 1.14 µM
GI50 (SNB-75): 1.58 µM
Activity [25]: 92%
GI50 (NCI-H460): 0.307 µM
Activity [26]: 124%
